Test results as given in ChEMBL document CHEMBL2057117, “Oxoquinoline acyclonucleoside phosphonate analogues as a new class of specific inhibitors of human immunodeficiency virus type 1” (Bioorg Med Chem Lett, 2012).

Tests used:
[1] = tested on: Human immunodeficiency virus 1; assay: Antiviral activity against R5-tropic Human immunodeficiency virus 1 Ba-L subtype B infected in human PBMC assessed as inhibition of viral replication after 7 days by ELISA; assay type: functional, organism-based; settings: 168 h
How it was run: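 Phytohemagglutinin-stimulated PBMCs (2–3 days), then kept in medium with recombinant human IL-2, infected with HIV-1 Ba-L (R5-tropic, subtype B) and treated with a range of concentrations (µM). After 7 days, p24 antigen in culture supernatants was measured by capture ELISA. EC50 is the concentration reducing replication 50% versus infected controls. Mean ± SD of three independent experiments. AZT positive control.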

[2] = Selectivity ratio of CC50 for human PBMC to EC50 for R5-tropic Human immunodeficiency virus 1 Ba-L subtype B
How it was run: (§1)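 Selectivity index is calculated as CC50 (XTT viability in PBMCs, 7 days) divided by EC50 (p24 ELISA, HIV-1 Ba-L-infected PBMCs, 7 days).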

[3] = Cytotoxicity against human PBMC after 7 days by XTT assay; assay type: cell-based; settings: PBMC (peripheral blood mononuclear cells)
How it was run: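 Confluent PBMCs were exposed to a range of compound concentrations for 7 days, and viability was then read by XTT. CC50 is the concentration giving 50% cytotoxicity relative to untreated controls. Mean ± SD of three independent experiments.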

[4] = tested on: Human immunodeficiency virus 1; assay: Antiviral activity against Human immunodeficiency virus 1 Ba-L infected in macrophages assessed as inhibition of viral replication; assay type: functional, organism-based
[5] = molecular target: Human immunodeficiency virus type 1 reverse transcriptase (Human immunodeficiency virus 1, UniProt Q72547); assay: Inhibition of Human immunodeficiency virus 1 reverse transcriptase
[6] = tested on: Human immunodeficiency virus 1; assay: Antiviral activity against Human immunodeficiency virus 1 infected in human PBMC assessed as inhibition of viral replication; assay type: functional, organism-based
How it was run: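 Human PBMCs stimulated with phytohemagglutinin for 2–3 days, then kept in medium with recombinant human IL-2. Cells infected with HIV-1 Ba-L (R5-tropic, subtype B) and exposed to a range of compound concentrations for seven days. Supernatant p24 antigen measured by capture ELISA. EC50 is the concentration giving 50% less replication than infected controls. Mean ± SD of three independent experiments.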

[7] = Selectivity ratio of CC50 for human PBMC to EC50 for Human immunodeficiency virus 1 Ba-L; how it was run: as §1

Row | SMILES | EC50 [1] | Ratio CC50/EC50 [2] | CC50 at 168 h [3] | EC50 [4] | Ki [5] | EC50 [6] | Ratio CC50/EC50 [7]
1 | CCOC(=O)c1cn(CP(=O)(OC(C)C)OC(C)C)c2ccc(Cl)cc2c1=O | 8.1 µM | 152.4 | 1240 µM |  |  |  | 
2 | CCOC(=O)c1cn(CP(=O)(OC(C)C)OC(C)C)c2cc(Cl)ccc2c1=O | 21 µM | 39.4 | 828 µM |  |  |  | 
3 | CCOC(=O)c1cn(CP(=O)(OC(C)C)OC(C)C)c2ccc(Br)cc2c1=O | 56 µM | 14.3 | 802 µM |  |  |  | 
4 | CCOC(=O)c1cn(CP(=O)(OC(C)C)OC(C)C)c2cc(Br)ccc2c1=O | 61.2 µM | 11.9 | 731 µM |  |  |  | 
5 | CCOC(=O)c1cn(CP(=O)(OC(C)C)OC(C)C)c2ccc(C)cc2c1=O | 21.3 µM | 61.3 | 1320 µM |  |  |  | 
6 | CCOC(=O)c1cn(CP(=O)(OC(C)C)OC(C)C)c2cc(C)ccc2c1=O | 9 µM | 123.9 | 1120 µM |  |  |  | 
7 | CCOC(=O)c1cn(CP(=O)(OC(C)C)OC(C)C)c2ccc([N+](=O)[O-])cc2c1=O | 38 µM |  | 931 µM |  |  |  | 
8 | CCOC(=O)c1cn(CP(=O)(OC(C)C)OC(C)C)c2cc([N+](=O)[O-])ccc2c1=O | 22 µM | 36.9 | 812 µM |  |  |  | 
9 | O=C(O)c1cn([C@@H]2O[C@H](CO)[C@@H](O)[C@H]2O)c2ccc(Cl)cc2c1=O |  |  |  | 4.9 µM | 0.5 µM | 1.5 µM | 1134

More lines, main results first:

Row | EC50 [1] | SMILES | Ratio CC50/EC50 [2] | CC50 at 168 h [3] | EC50 [4] | Ki [5] | EC50 [6] | Ratio CC50/EC50 [7]
10 | 7.3 µM | CCOC(=O)c1cn(CP(=O)(OC(C)C)OC(C)C)c2ccccc2c1=O | 316.4 | 2310 µM |  |  |  | 
11 | 0.4 µM | CCOC(=O)c1cn(CP(=O)(OC(C)C)OC(C)C)c2ccc(F)cc2c1=O | 6240 | 2500 µM |  |  |  | 
12 | 0.2 µM | CCOC(=O)c1cn(CP(=O)(OC(C)C)OC(C)C)c2cc(F)ccc2c1=O | 14675 | 2940 µM |  |  |  | 
13 | 0.16 µM | Cc1cn([C@H]2C[C@H](N=[N+]=[N-])[C@@H](CO)O2)c(=O)[nH]c1=O [ZIDOVUDINE] |  | 128 µM |  |  |  | 
